# Results as given in ChEMBL document CHEMBL5058577, “EUbOPEN Chemogenomics Library 2 (Multiplex)” (2022).
# Test system: HEK-293T
# Experiment: Multiplex assay against HEK293T
# Type: toxicity, cell-based
# Settings: human
# In short: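 Live cells were stained at seeding with Hoechst33342, BioTracker Green Microtubule Cytoskeleton Dye, MitoTracker Red and Annexin V Alexa Fluor 680, then imaged on a CQ1 microscope at 37°C and 5% CO2 after compound addition. CellPathfinder machine-learning gating split cells into Hoechst high-intensity objects or normal cells. Normal cells were split into healthy, pyknosed or fragmented nuclei, and pyknosed cells into mitotic or apoptotic. Tubulin, mitochondrial-mass and membrane-permeability phenotypes are per cents of healthy-nucleus cells.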
# [1] = 12 h, 1 µM, compound concentration 1 uM, replicate 1
# [2] = 12 h, 1 µM, compound concentration 1 uM, replicate 2
# [3] = 12 h, 10 µM, compound concentration 10 uM, replicate 1
# [4] = 12 h, 10 µM, compound concentration 10 uM, replicate 2
# [5] = 24 h, 1 µM, compound concentration 1 uM, replicate 1
# [6] = 24 h, 1 µM, compound concentration 1 uM, replicate 2
# [7] = 24 h, 10 µM, compound concentration 10 uM, replicate 1
# [8] = 24 h, 10 µM, compound concentration 10 uM, replicate 2
# [9] = 48 h, 1 µM, compound concentration 1 uM, replicate 1
# [10] = 48 h, 1 µM, compound concentration 1 uM, replicate 2
# [11] = 48 h, 10 µM, compound concentration 10 uM, replicate 1
# [12] = 48 h, 10 µM, compound concentration 10 uM, replicate 2
smiles,measurement,setting,value
O=c1ccc2ccc(OCCCCN3CCN(c4cccc5sccc45)CC3)cc2[nH]1 [BREXPIPRAZOLE],Population Apoptotic (%),[1],44%
same,Population Fragmented Nuclei (%),[1],6%
same,Population Healthy Nuclei (%),[1],77%
same,Population Hoechst High Intensity Objects (%),[1],6%
same,Population Membrane Permeable-Phenotype (%),[1],0%
same,Population Mitochondria Different-Phenotype (%),[1],67%
same,Population Mitotic Cells (%),[1],55%
same,Population Normal (%),[1],93%
same,Population Pyknosed Nuclei (%),[1],15%
same,Population Tubulin-Different-Phenotype (%),[1],51%
same,Total Cell Count,[1],392
same,Population Apoptotic (%),[2],42%
same,Population Fragmented Nuclei (%),[2],5%
same,Population Healthy Nuclei (%),[2],80%
same,Population Mitochondria Different-Phenotype (%),[2],69%
same,Population Mitotic Cells (%),[2],57%
same,Population Pyknosed Nuclei (%),[2],14%
same,Population Tubulin-Different-Phenotype (%),[2],47%
same,Total Cell Count,[2],354
same,Population Apoptotic (%),[3],82%
same,Population Fragmented Nuclei (%),[3],17%
same,Population Healthy Nuclei (%),[3],43%
same,Population Hoechst High Intensity Objects (%),[3],66%
same,Population Membrane Permeable-Phenotype (%),[3],0%
same,Population Mitochondria Different-Phenotype (%),[3],97%
same,Population Mitotic Cells (%),[3],17%
same,Population Normal (%),[3],33%
same,Population Pyknosed Nuclei (%),[3],38%
same,Population Tubulin-Different-Phenotype (%),[3],81%
same,Total Cell Count,[3],299
same,Population Apoptotic (%),[4],85%
same,Population Fragmented Nuclei (%),[4],10%
same,Population Healthy Nuclei (%),[4],66%
same,Population Hoechst High Intensity Objects (%),[4],41%
same,Population Mitochondria Different-Phenotype (%),[4],100%
same,Population Mitotic Cells (%),[4],14%
same,Population Normal (%),[4],59%
same,Population Pyknosed Nuclei (%),[4],23%
same,Population Tubulin-Different-Phenotype (%),[4],62%
same,Total Cell Count,[4],200
same,Population Apoptotic (%),[5],41%
same,Population Fragmented Nuclei (%),[5],10%
same,Population Healthy Nuclei (%),[5],73%
same,Population Hoechst High Intensity Objects (%),[5],8%
same,Population Membrane Permeable-Phenotype (%),[5],0%
same,Population Mitochondria Different-Phenotype (%),[5],51%
same,Population Mitotic Cells (%),[5],58%
same,Population Normal (%),[5],91%
same,Population Pyknosed Nuclei (%),[5],16%
same,Population Tubulin-Different-Phenotype (%),[5],36%
same,Total Cell Count,[5],501
same,Population Apoptotic (%),[6],42%
same,Population Fragmented Nuclei (%),[6],4%
same,Population Healthy Nuclei (%),[6],87%
same,Population Hoechst High Intensity Objects (%),[6],2%
same,Population Mitochondria Different-Phenotype (%),[6],52%
same,Population Mitotic Cells (%),[6],57%
same,Population Normal (%),[6],97%
same,Population Pyknosed Nuclei (%),[6],7%
same,Population Tubulin-Different-Phenotype (%),[6],35%
same,Total Cell Count,[6],449
same,Population Apoptotic (%),[7],91%
same,Population Fragmented Nuclei (%),[7],12%
same,Population Healthy Nuclei (%),[7],37%
same,Population Hoechst High Intensity Objects (%),[7],68%
same,Population Membrane Permeable-Phenotype (%),[7],0%
same,Population Mitochondria Different-Phenotype (%),[7],100%
same,Population Mitotic Cells (%),[7],8%
same,Population Normal (%),[7],31%
same,Population Pyknosed Nuclei (%),[7],50%
same,Population Tubulin-Different-Phenotype (%),[7],66%
same,Total Cell Count,[7],284
same,Population Apoptotic (%),[8],89%
same,Population Fragmented Nuclei (%),[8],10%
same,Population Healthy Nuclei (%),[8],59%
same,Population Hoechst High Intensity Objects (%),[8],46%
same,Population Mitochondria Different-Phenotype (%),[8],98%
same,Population Mitotic Cells (%),[8],10%
same,Population Normal (%),[8],53%
same,Population Pyknosed Nuclei (%),[8],30%
same,Population Tubulin-Different-Phenotype (%),[8],57%
same,Total Cell Count,[8],180
same,Population Apoptotic (%),[9],49%
same,Population Fragmented Nuclei (%),[9],9%
same,Population Healthy Nuclei (%),[9],80%
same,Population Hoechst High Intensity Objects (%),[9],5%
same,Population Membrane Permeable-Phenotype (%),[9],0%
same,Population Mitochondria Different-Phenotype (%),[9],47%
same,Population Mitotic Cells (%),[9],50%
same,Population Normal (%),[9],94%
same,Population Pyknosed Nuclei (%),[9],10%
same,Population Tubulin-Different-Phenotype (%),[9],28%
same,Total Cell Count,[9],679
same,Population Apoptotic (%),[10],48%
same,Population Fragmented Nuclei (%),[10],12%
same,Population Healthy Nuclei (%),[10],79%
same,Population Hoechst High Intensity Objects (%),[10],3%
same,Population Membrane Permeable-Phenotype (%),[10],1%
same,Population Mitochondria Different-Phenotype (%),[10],36%
same,Population Mitotic Cells (%),[10],51%
same,Population Normal (%),[10],96%
same,Population Pyknosed Nuclei (%),[10],7%
same,Population Tubulin-Different-Phenotype (%),[10],26%
same,Total Cell Count,[10],644
same,Population Apoptotic (%),[11],93%
same,Population Fragmented Nuclei (%),[11],19%
same,Population Healthy Nuclei (%),[11],30%
same,Population Hoechst High Intensity Objects (%),[11],67%
same,Population Membrane Permeable-Phenotype (%),[11],0%
same,Population Mitochondria Different-Phenotype (%),[11],96%
same,Population Mitotic Cells (%),[11],6%
same,Population Normal (%),[11],32%
same,Population Pyknosed Nuclei (%),[11],50%
same,Population Tubulin-Different-Phenotype (%),[11],51%
same,Total Cell Count,[11],269
same,Population Apoptotic (%),[12],89%
same,Population Fragmented Nuclei (%),[12],14%
same,Population Healthy Nuclei (%),[12],50%
same,Population Hoechst High Intensity Objects (%),[12],52%
same,Population Mitochondria Different-Phenotype (%),[12],97%
same,Population Mitotic Cells (%),[12],10%
same,Population Normal (%),[12],47%
same,Population Pyknosed Nuclei (%),[12],34%
same,Population Tubulin-Different-Phenotype (%),[12],82%
same,Total Cell Count,[12],170
